In ChEMBL document CHEMBL4371053, “A novel tetrazole analogue of resveratrol is a potent anticancer agent” (Bioorg Med Chem Lett, 2019):
The source made the active and inactive calls. No cut-off for these calls is given here.

Legend:
NCI-H460 = assay: Growth inhibition of human NCI-H460 cells at 10 uM after 48 hrs by sulforhodamine B assay relative to control; format: functional; settings: NCI-H460, 48 h, values are per cent of control
Outline: (§1)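 NCI-60 single-dose screen. Cells exposed to 10⁻⁵ M or to vehicle for 48 h. Growth measured by sulforhodamine B optical density before and after exposure. Reported as percent growth relative to vehicle control and to time-zero cell number; negative values indicate cell kill.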

NCI-H522 = assay: Growth inhibition of human NCI-H522 cells at 10 uM after 48 hrs by sulforhodamine B assay relative to control; format: functional; settings: NCI-H522, 48 h, values are per cent of control; outline: as §1
KM12 [1] = assay: Growth inhibition of human KM12 cells at 10 uM after 48 hrs by sulforhodamine B assay relative to control; format: functional; settings: KM12, 48 h, values are per cent of control; outline: as §1
MDA-MB-435 = assay: Growth inhibition of human MDA-MB-435 cells at 10 uM after 48 hrs by sulforhodamine B assay relative to control; format: functional; settings: MDA-MB-435, 48 h, values are per cent of control; outline: as §1
SK-MEL-5 [2] = assay: Growth inhibition of human SK-MEL-5 cells at 10 uM after 48 hrs by sulforhodamine B assay relative to control; format: functional; settings: SK-MEL-5, 48 h, values are per cent of control; outline: as §1
A498 = assay: Growth inhibition of human A498 cells at 10 uM after 48 hrs by sulforhodamine B assay relative to control; format: functional; settings: A498, 48 h, values are per cent of control; outline: as §1
DU-145 [3] = assay: Growth inhibition of human DU145 cells at 10 uM after 48 hrs by sulforhodamine B assay relative to control; format: functional; settings: DU-145, 48 h, values are per cent of control; outline: as §1
CCRF-CEM = assay: Growth inhibition of human CCRF-CEM cells incubated for 48 hrs by sulforhodamine B assay; format: functional
Outline: (§2)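 NCI-60 five-dose study at 10⁻⁴, 10⁻⁵, 10⁻⁶, 10⁻⁷ and 10⁻⁸ M, 48 h incubation. Growth determined from sulforhodamine B optical density before and after exposure, relative to vehicle control and time-zero counts. GI₅₀ is the molar concentration giving 50% growth inhibition.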

HL-60(TB) = assay: Growth inhibition of human HL-60(TB) cells incubated for 48 hrs by sulforhodamine B assay; format: functional; settings: HL-60, 48 h; outline: as §2
K562 = assay: Growth inhibition of human K562 cells incubated for 48 hrs by sulforhodamine B assay; format: functional; settings: K562, 48 h; outline: as §2
RPMI-8226 = assay: Growth inhibition of human RPMI8226 cells incubated for 48 hrs by sulforhodamine B assay; format: functional; settings: RPMI-8226, 48 h; outline: as §2
A549 = assay: Growth inhibition of human A549/ATCC cells incubated for 48 hrs by sulforhodamine B assay; format: functional; settings: A549, 48 h; outline: as §2
NCI-H23 = assay: Growth inhibition of human NCI-H23 cells incubated for 48 hrs by sulforhodamine B assay; format: functional; settings: NCI-H23, 48 h; outline: as §2
COLO 205 = assay: Growth inhibition of human COLO205 cells incubated for 48 hrs by sulforhodamine B assay; format: functional; settings: COLO 205, 48 h; outline: as §2
HCT-116 = assay: Growth inhibition of human HCT116 cells incubated for 48 hrs by sulforhodamine B assay; format: functional; settings: HCT-116, 48 h; outline: as §2
HCT-15 = assay: Growth inhibition of human HCT15 cells incubated for 48 hrs by sulforhodamine B assay; format: functional; settings: HCT-15, 48 h; outline: as §2
KM12 [4] = assay: Growth inhibition of human KM12 cells incubated for 48 hrs by sulforhodamine B assay; format: functional; settings: KM12, 48 h; outline: as §2
SW-620 = assay: Growth inhibition of human SW620 cells incubated for 48 hrs by sulforhodamine B assay; format: functional; settings: SW-620, 48 h
Outline: (§3)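 NCI-60 screen run per Rubinstein protocol. Sulforhodamine B optical density was read before and after 48 h exposure to compound or vehicle. The single-dose pass at 10⁻⁵ M reported percent growth relative to vehicle control and time-zero cell number. The five-dose follow-up used 10⁻⁴ to 10⁻⁸ M, giving GI₅₀ as the molar concentration causing 50% growth inhibition.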

SF-268 = assay: Growth inhibition of human SF268 cells incubated for 48 hrs by sulforhodamine B assay; format: functional; settings: SF-268, 48 h; outline: as §2
SNB-19 = assay: Growth inhibition of human SNB19 cells incubated for 48 hrs by sulforhodamine B assay; format: functional; settings: SNB-19, 48 h; outline: as §3
SNB-75 = assay: Growth inhibition of human SNB75 cells incubated for 48 hrs by sulforhodamine B assay; format: functional; settings: SNB-75, 48 h; outline: as §3
LOX IMVI = assay: Growth inhibition of human LOXIMVI cells incubated for 48 hrs by sulforhodamine B assay; format: functional; outline: as §2
SK-MEL-2 = assay: Growth inhibition of human SK-MEL-2 cells incubated for 48 hrs by sulforhodamine B assay; format: functional; settings: SK-MEL-2, 48 h; outline: as §2
SK-MEL-28 = assay: Growth inhibition of human SK-MEL-28 cells incubated for 48 hrs by sulforhodamine B assay; format: functional; settings: SK-MEL-28, 48 h; outline: as §2
SK-MEL-5 [5] = assay: Growth inhibition of human SK-MEL-5 cells incubated for 48 hrs by sulforhodamine B assay; format: functional; settings: SK-MEL-5, 48 h; outline: as §3
IGROV-1 = assay: Growth inhibition of human IGROV1 cells incubated for 48 hrs by sulforhodamine B assay; format: functional; settings: IGROV-1, 48 h; outline: as §2
OVCAR-4 = assay: Growth inhibition of human OVCAR4 cells incubated for 48 hrs by sulforhodamine B assay; format: functional; settings: OVCAR-4, 48 h; outline: as §2
NCI/ADR-RES = assay: Growth inhibition of human NCI/ADR-RES cells incubated for 48 hrs by sulforhodamine B assay; format: functional; outline: as §2
SK-OV-3 = assay: Growth inhibition of human SKOV3 cells incubated for 48 hrs by sulforhodamine B assay; format: functional; settings: SK-OV-3, 48 h; outline: as §3
786-0 = assay: Growth inhibition of human 786-0 cells incubated for 48 hrs by sulforhodamine B assay; format: functional; settings: 786-0, 48 h; outline: as §2
ACHN = assay: Growth inhibition of human ACHN cells incubated for 48 hrs by sulforhodamine B assay; format: functional; outline: as §2
RXF 393 = assay: Growth inhibition of human RXF393 cells incubated for 48 hrs by sulforhodamine B assay; format: functional; settings: RXF 393, 48 h; outline: as §2
UO-31 = assay: Growth inhibition of human UO31 cells incubated for 48 hrs by sulforhodamine B assay; format: functional; settings: UO-31, 48 h; outline: as §3
DU-145 [6] = assay: Growth inhibition of human DU145 cells incubated for 48 hrs by sulforhodamine B assay; format: functional; settings: DU-145, 48 h; outline: as §2
MDA-MB-468 = assay: Growth inhibition of human MDA-MB-468 cells incubated for 48 hrs by sulforhodamine B assay; format: functional; settings: MDA-MB-468, 48 h; outline: as §2
Tubulin (Homo sapiens) = Tubulin (Homo sapiens) (UniProt P68371+Q9H4B7+P0DPH7+P68366+Q13509+Q71U36+P04350+Q3ZCM7+P07437+P68363+Q9BQE3+Q6PEY2+Q13885+Q9BVA1+Q9BUF5); assay: Inhibition of tubulin (unknown origin) polymerization at 2 uM by immunoblot analysis; format: protein-complex assay
Outline: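 Cell-based assay. Cells were treated with compound at 1.0 and 2.0 μM. Polymerized tubulin (pellet) was separated from unpolymerized tubulin (supernatant), and both fractions were immunoblotted with anti-tubulin antibody.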

[7] = Cytotoxicity against stromal cells (unknown origin) assessed as reduction in cell viability by alamar blue assay; format: cell-based; settings: read-out: LD50 (the source's name)

SMILES	growth, % of control at 10 µM (NCI-H460) [%]	growth, % of control at 10 µM (NCI-H522) [%]	growth, % of control at 10 µM (KM12 [1]) [%]	growth, % of control at 10 µM (MDA-MB-435) [%]	growth, % of control at 10 µM (SK-MEL-5 [2]) [%]	growth, % of control at 10 µM (A498) [%]	growth, % of control at 10 µM (DU-145 [3]) [%]	GI50 (CCRF-CEM) [µM]	GI50 (HL-60(TB)) [µM]	GI50 (K562) [µM]	GI50 (RPMI-8226) [µM]	GI50 (A549) [µM]	GI50 (NCI-H23) [µM]	GI50 (COLO 205) [µM]	GI50 (HCT-116) [µM]	GI50 (HCT-15) [µM]	GI50 (KM12 [4]) [µM]	GI50 (SW-620) [µM]	GI50 (SF-268) [µM]	GI50 (SNB-19) [µM]	other results
COc1ccc(/C=C(/c2cc(OC)c(OC)c(OC)c2)c2nnn[nH]2)cc1O	2.67	-6.32	-1.73	-8.4	-54	-3.5	3.41	< 0.01	< 0.01	< 0.01	< 0.01	< 0.01	< 0.01	0.97	< 0.01	< 0.01	< 0.01	< 0.01	< 0.01	< 0.01	GI50 (SNB-75): < 0.01 µM; GI50 (LOX IMVI): < 0.01 µM; GI50 (SK-MEL-2): < 0.01 µM; GI50 (SK-MEL-28): < 0.01 µM; GI50 (SK-MEL-5 [5]): < 0.01 µM; GI50 (IGROV-1): < 0.01 µM; GI50 (OVCAR-4): < 0.01 µM; GI50 (NCI/ADR-RES): < 0.01 µM; GI50 (SK-OV-3): < 0.01 µM; GI50 (786-0): < 0.01 µM; GI50 (ACHN): < 0.01 µM; GI50 (RXF 393): < 0.01 µM; GI50 (UO-31): < 0.01 µM; GI50 (DU-145 [6]): < 0.01 µM; GI50 (MDA-MB-468): < 0.01 µM; inhibition (Tubulin (Homo sapiens)): Active; CC50 [7]: > 50 µM
COc1ccc(/C(=C/c2ccc3ccccc3c2)c2nnn[nH]2)cc1OC	14.1	-2.85	24.5	-41	23.5	14.5	20.9	3.33	2.56	0.67	4.02	3.8	5.29	2.27	2.42	2.92	2.79	1.36	6.55	7.84	GI50 (SNB-75): 2.51 µM; GI50 (LOX IMVI): 5.63 µM; GI50 (SK-MEL-2): 4.36 µM; GI50 (SK-MEL-28): 8.07 µM; GI50 (SK-MEL-5 [5]): 4.68 µM; GI50 (IGROV-1): 4.23 µM; GI50 (OVCAR-4): 7.78 µM; GI50 (NCI/ADR-RES): 1.03 µM; GI50 (SK-OV-3): 3.63 µM; GI50 (786-0): 5.72 µM; GI50 (ACHN): 11.3 µM; GI50 (RXF 393): 2.48 µM; GI50 (UO-31): 5.59 µM; GI50 (DU-145 [6]): 3.53 µM; GI50 (MDA-MB-468): 21.5 µM; inhibition (Tubulin (Homo sapiens)): inactive; CC50 [7]: > 50 µM
